# The list is not random: actives were taken first. Their share in the collection is about 4.2%.
# CTSL1 counter-1 – cathepsin L1 inhibition, PFM18AAP counter-screen; recombinant F. hepatica cathepsin L1, Z-Leu-Arg-MCA fluorescence; inhibition, % at 5.96 µM; 300,000 tested, 0.49% active; AID 1906;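 active = inhibition above the mean of all tested compounds plus 3 SD, set per screening campaign, cut at about 17% in these data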;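 also: 0% = plate median of test compound wells and 100% = 1 µM Z-Phe-Ala-diazomethylketone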
# PfM18AAP inh-1 – blocks P. falciparum M18 aspartyl aminopeptidase; inhibition, % at 7.35 µM; 290,000 tested, 1.2% active; recombinant PfM18AAP, H-Glu-NHMec fluorogenic cleavage;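 active = inhibition above the campaign mean inhibition over all tested compounds plus 3 SD, cut at about 28% in these data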;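 also: 0% = plate median of test compound wells and 100% = 2 mM ZnCl2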
# HDAC3 inh – inhibitors of human histone deacetylase 3. O15379. recombinant HDAC3, fluorogenic peptide/trypsin coupled, fluorescence. inhibition, % at 8.3 µM. 320,000 tested, 0.15% active. AID 2718; in the data active = inhibition above about 26%, passing the limit was not always enough; inconclusive = no clear call, values can overlap the other calls
# AHR activator – human AHR activation; P35869; AHR-responsive luciferase reporter cells, luminescence; activation, % at 5 µM; 320,000 tested, 2.5% active; AID 2796; in the data active = activation above about 47%;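 also: 0% = vehicle wells and 100% = reference agonist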
# Target sequence (P35869 whole entry, looked up): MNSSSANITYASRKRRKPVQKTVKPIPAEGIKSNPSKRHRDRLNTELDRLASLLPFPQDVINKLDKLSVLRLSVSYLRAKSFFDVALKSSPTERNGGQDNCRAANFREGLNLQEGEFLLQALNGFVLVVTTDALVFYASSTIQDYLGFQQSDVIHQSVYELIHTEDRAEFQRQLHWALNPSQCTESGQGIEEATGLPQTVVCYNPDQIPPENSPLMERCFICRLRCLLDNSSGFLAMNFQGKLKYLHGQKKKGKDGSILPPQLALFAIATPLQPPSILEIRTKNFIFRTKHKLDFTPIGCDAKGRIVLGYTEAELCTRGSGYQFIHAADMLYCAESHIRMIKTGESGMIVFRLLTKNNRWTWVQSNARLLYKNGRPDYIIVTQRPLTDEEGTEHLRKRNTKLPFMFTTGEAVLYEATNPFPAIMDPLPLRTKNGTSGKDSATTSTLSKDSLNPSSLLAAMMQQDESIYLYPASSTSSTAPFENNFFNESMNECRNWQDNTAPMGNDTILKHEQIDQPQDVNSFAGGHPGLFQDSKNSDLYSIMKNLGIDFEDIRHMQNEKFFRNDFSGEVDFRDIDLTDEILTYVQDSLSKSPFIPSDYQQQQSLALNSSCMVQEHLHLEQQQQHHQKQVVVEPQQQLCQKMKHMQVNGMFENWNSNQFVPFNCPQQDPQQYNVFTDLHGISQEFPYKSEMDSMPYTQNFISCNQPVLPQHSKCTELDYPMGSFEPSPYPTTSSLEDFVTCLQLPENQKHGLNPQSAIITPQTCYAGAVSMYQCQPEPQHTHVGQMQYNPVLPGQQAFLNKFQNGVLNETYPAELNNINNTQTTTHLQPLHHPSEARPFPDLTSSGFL
# FXN GAA850 act – frataxin GAA850 promoter activation | HEK293 lucGAA850 FXN promoter luciferase reporter, 24 h; percent of 10 µM SAHA response | activation, % at 6 µM | 360,000 tested, 0.56% active | AID 540364;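 active = activation above the average of all compounds screened plus 3 SD, cutoff fixed separately per campaign, cut at about 7.5% in these data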;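 also: 0% = DMSO wells and 100% = 10 µM SAHA wells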
# SENP1 FRET inh – SENP1 (human) catalytic domain inhibition. Q9P0U3. recombinant SENP1 catalytic domain, CyPet-SUMO1-YPet FRET cleavage. inhibition, % at 10 µM. 360,000 tested, 0.21% active. AID 624204;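 active = inhibition at least 30% at 10 µM, raw YFP signal under a set limit, fluorescence ratio 0.5 to 1.5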;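 also: 0% = enzyme with DMSO and 100% = no enzyme wells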
#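 Controls: no-enzyme wells low, DMSO-plus-enzyme wells high control. Test system: human recombinant His6-tagged SENP1 catalytic domain enzyme. Reagent: SFCypet-SUMO1-SFYpet FRET protein substrate, 25 nM final. Doses: one dose per compound, 10 µM, 0.5% DMSO. Detection: FRET, CFP and YFP emission. Timing: 50 min reaction at room temperature.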
# PfM18AAP inh-2 – confirmation of Plasmodium falciparum M18 aspartyl aminopeptidase inhibitors | shares compounds with PfM18AAP inh-1 | recombinant PfM18AAP, H-Glu-NHMec fluorogenic cleavage | inhibition, % at 7.35 µM | 2,400 tested, 28% active | AID 2170;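 active = mean inhibition over replicate wells above the hit cutoff set for the earlier primary screen, cut at about 29% in these data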;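 also: 0% = median of test compound wells and 100% = 2 mM ZnCl2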
# CTSL1 counter-2 – counter-screen for PFM18AAP inhibitors: confirmation of human cathepsin L inhibitors; shares compounds with PfM18AAP inh-1; purified cathepsin L1, Z-Leu-Arg-MCA fluorescence; inhibition, % at 5.96 µM; 2,400 tested, under 10 active; AID 2178;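 active = average inhibition across replicates above the hit cutoff set in the earlier primary screen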;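 also: 0% = median of test compound wells and 100% = Z-Phe-Ala-diazomethylketone 1 µM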
# Active calls of the source: *; ? = inconclusive; · = no result shown.
SMILES,CTSL1 counter-1,PfM18AAP inh-1,HDAC3 inh,AHR activator,FXN GAA850 act,SENP1 FRET inh,PfM18AAP inh-2,CTSL1 counter-2
O=C(CCc1ccccc1)OCC(=O)c1ccc([N+](=O)[O-])cc1,-1,46*,0,0,0,-8,-25,-5
Cc1ccc(S(=O)(=O)NC2=C(N3CCN(Cc4ccccc4)CC3)C(=O)c3ccccc3C2=O)cc1,-2,4,4,1,-1,-11,·,·
Nc1nccnc1C(=O)N/N=C/c1ccco1,2,8,0,3,4,0,·,·
O=[N+]([O-])c1cc([N+](=O)[O-])c2cccnc2c1Oc1ccccc1O,2,84*,9,3,2,0,60*,4
COc1ccc(/C=C2\CCCC3C2=NN(C(=O)CSc2ncn[nH]2)C3c2ccc(OC)cc2)cc1 (centres undefined),1,6,8,1,0,9,·,·
NC(=O)/C(=C/c1ccco1)C(N)=S,3,42*,15,0,0,-4,-15,-1
Cc1nc2ccccc2c(=O)n1/N=C/c1ccc(O)c(O)c1O,-2,47*,2,5,2,2,6,5
Cc1cc2sc(NC(=O)c3ccco3)nc2cc1Cl,-1,-6,0,-3,1,-2,·,·
COc1cccc(OCc2cc(C(=O)N(C)CCOc3ccc(C)cc3)no2)c1,5,-6,·,10,5,1,·,·
CCc1nnc(N/N=C/c2cc(Br)c(O)cc2O)n1N,0,62*,6,18,-1,-6,54*,1
COCc1cc(C2C(C(=O)c3ccco3)=C(O)C(=O)N2CCOCCO)ccc1O (centres undefined),3,43*,-1,1,0,2,-20,6
CN(Cc1cccnc1)C(=O)c1ccc(Cl)c(NS(=O)(=O)c2ccc(F)cc2)c1,·,·,·,·,3,1,·,·
COC(=O)c1cncn1Cc1ccccc1,·,·,·,·,1,1,·,·
CC(=O)Oc1ccc(C(=O)OCC(=O)c2c(N)n(C)c(=O)n(C)c2=O)cc1OC(C)=O,-1,43*,-9,2,2,2,1,-5
CCn1nc(C(=O)Nc2cccc(C(F)(F)F)c2)c(Cl)c1Cl,1,-8,8,45,-1,4,·,·
O=C(Cc1ccc2c(c1)OCCO2)c1c(O)cc(O)cc1O,0,39*,8,3,3,-1,28,1
O=C(NNc1cc(Cl)cc(Cl)c1)c1cccs1,1,37*,1,1,2,1,33*,2
Fc1cccc(NC(=S)NCc2ccccc2Cl)c1,0,1,0,0,0,2,·,·
COCCCn1c(SCc2nc3ccccc3c(=O)[nH]2)nc2ccccc2c1=O,11,6,-13,34,1,0,·,·
Cc1cccc(-n2c(CNC(=O)Cc3ccccc3)n[nH]c2=S)c1,1,38*,12,1,-1,-1,2,1
O=C(N/N=C/c1cccnc1)c1cc(O)c(O)c(O)c1,-1,40*,5,-2,-1,3,6,-3
Cc1ccc(-c2cc(C(=O)N3CCN(C(=O)c4ccco4)CC3)[nH]n2)cc1C,4,-4,3,25,0,2,·,·
C/C(CC(=O)Nc1ccccc1C#N)=N\NC(=O)c1ccncc1,-1,37*,7,16,2,1,-19,-4
Clc1ccc(SCCOCCN2CCCCCC2)cc1,-3,1,-5,-1,-1,-2,·,·
COc1ccc(C(=O)N2CCCC(c3cc(C(=O)Nc4ccccc4)no3)C2)cc1 (centres undefined),·,·,·,·,2,1,·,·
Cc1ccc(C)c(NC(=O)Nn2cnnc2)c1,1,60*,-7,5,4,3,41*,-3

# Screens: PubChem BioAssay, several laboratories
